Measured values published in ChEMBL document CHEMBL1806392, “Phytochemical studies on Stemona aphylla: isolation of a new stemofoline alkaloid and six new stemofurans” (2011).
≈ marks a conversion by molar mass, not a printed value.

How the values were obtained:
[1] = target: Acetylcholinesterase (Homo sapiens) (UniProt P22303)
Candida albicans = assay: Antifungal activity against Candida albicans by broth dilution method; format: functional
Summary of the method: (§1)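 Antifungal MIC determined by broth dilution, reported in µg/mL. Amphotericin B served as the positive control.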

Cryptococcus neoformans = assay: Antifungal activity against Cryptococcus neoformans by broth dilution method; format: functional
Summary of the method: as §1

Staphylococcus aureus [2] = assay: Antibacterial activity against methicillin-resistant Staphylococcus aureus by broth dilution method; format: functional
Summary of the method: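 Broth dilution giving an MIC in µg/mL, with gentamicin as the antibacterial positive control. The same series covered E. coli, K. pneumoniae, S. aureus, S. pyogenes and two fungi.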

Escherichia coli = assay: Antibacterial activity against Escherichia coli by broth dilution method; format: functional
Summary of the method: (§2)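 Broth dilution MIC determination against the bacterium, reported in µg/mL. Gentamicin served as the positive control.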

Klebsiella pneumoniae = assay: Antibacterial activity against Klebsiella pneumoniae by broth dilution method; format: functional
Summary of the method: as §2

Staphylococcus aureus [3] = assay: Antibacterial activity against Staphylococcus aureus by broth dilution method; format: functional
Summary of the method: as §2

Streptococcus pyogenes = assay: Antibacterial activity against Streptococcus pyogenes by broth dilution method; format: functional
Summary of the method: as §2

Acetylcholinesterase (Homo sapiens), sequence (P22303 whole entry): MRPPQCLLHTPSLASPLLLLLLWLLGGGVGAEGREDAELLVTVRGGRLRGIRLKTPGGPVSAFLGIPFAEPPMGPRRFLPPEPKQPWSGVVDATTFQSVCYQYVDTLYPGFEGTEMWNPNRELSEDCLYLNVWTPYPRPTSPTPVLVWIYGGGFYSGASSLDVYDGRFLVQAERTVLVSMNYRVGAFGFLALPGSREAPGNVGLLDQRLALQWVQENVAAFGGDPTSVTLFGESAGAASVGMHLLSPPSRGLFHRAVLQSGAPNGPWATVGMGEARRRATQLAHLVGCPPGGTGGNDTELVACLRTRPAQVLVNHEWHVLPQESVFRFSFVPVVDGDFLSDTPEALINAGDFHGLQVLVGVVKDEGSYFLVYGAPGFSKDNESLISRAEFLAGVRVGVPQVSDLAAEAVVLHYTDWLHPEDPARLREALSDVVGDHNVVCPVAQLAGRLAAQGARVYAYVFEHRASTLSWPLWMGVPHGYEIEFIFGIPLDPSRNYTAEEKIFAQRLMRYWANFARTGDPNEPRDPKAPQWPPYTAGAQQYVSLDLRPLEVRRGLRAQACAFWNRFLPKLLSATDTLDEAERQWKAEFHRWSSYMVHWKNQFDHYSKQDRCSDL

Compound	MIC [1] [ng]	MIC (Candida albicans) [µg/mL]	MIC (Cryptococcus neoformans) [µg/mL]	MIC (Staphylococcus aureus [2]) [µg/mL]	MIC (Escherichia coli) [µg/mL]	MIC (Klebsiella pneumoniae) [µg/mL]	MIC (Staphylococcus aureus [3]) [µg/mL]	MIC (Streptococcus pyogenes) [µg/mL]
CC/C=C/[C@@]12[C@@H]3C[C@H]4[C@H]5[C@H](C)/C(=C6/OC(=O)C(C)=C6OC)O[C@]5(O3)[C@@H]1CCN42	5							
CCCC[C@@]12C3CCN1[C@H]1C[C@H]2O[C@@]32O/C(=C3\OC(=O)C(C)=C3OC)[C@@H](C)[C@H]12	10							
CC[C@H](O)C[C@@]12[C@@H]3C[C@H]4[C@H]5[C@H](C)/C(=C6/OC(=O)C(C)=C6OC)O[C@]5(O3)[C@@H]1CCN42	10							
CC[C@H](O)C[C@@]12[C@@H]3C[C@H]4[C@H]5[C@H](C)/C(=C6\OC(=O)C(C)=C6OC)O[C@]5(O3)[C@@H]1CCN42	10							
CC[C@H](O)C[C@@]12[C@@H]3C[C@H]4[C@H]5[C@H](C)[C@@H]([C@@H]6OC(=O)C(C)=C6OC)O[C@]5(O3)[C@@H]1CCN42	100							
CC[C@H](O)C[C@@]12[C@@H]3C[C@H]4[C@H]5[C@H](C)[C@@H]([C@H]6OC(=O)C(C)=C6OC)O[C@]5(O3)[C@@H]1CCN42	50							
C[C@@H]1[C@H](O)[C@@H](C)/C=C/C=C/C=C/C=C/C=C/C=C/C=C/[C@H](O[C@@H]2O[C@H](C)[C@@H](O)[C@H](N)[C@@H]2O)C[C@@H]2O[C@](O)(C[C@@H](O)C[C@@H](O)[C@H](O)CC[C@@H](O)C[C@@H](O)CC(=O)O[C@H]1C)C[C@H](O)[C@H]2C(=O)O [AMPHOTERICIN B]		15.6 (≈ 16.9 µM)	3.9 (≈ 4.22 µM)					
COc1cc(-c2cc3c(O)cccc3o2)c(C)c(O)c1C [STEMOFURAN E]		31.3 (≈ 110 µM)	7.8 (≈ 27.4 µM)	15.6 (≈ 54.9 µM)	62.5 (≈ 220 µM)	62.5 (≈ 220 µM)	62.5 (≈ 220 µM)	
COc1cc(-c2cc3c(O)cccc3o2)c(C)c(OC)c1C [STEMOFURAN J]		31.3 (≈ 105 µM)	7.8 (≈ 26.1 µM)	15.6 (≈ 52.3 µM)	62.5 (≈ 209 µM)	62.5 (≈ 209 µM)	62.5 (≈ 209 µM)	62.5 (≈ 209 µM)
COc1cc(O)c(C)c(-c2cc3c(O)cc(OC)cc3o2)c1 [STEMOFURAN M]		31.3 (≈ 104 µM)	31.3 (≈ 104 µM)	31.3 (≈ 104 µM)	125 (≈ 416 µM)	62.5 (≈ 208 µM)	31.3 (≈ 104 µM)	62.5 (≈ 208 µM)
COc1cc(OC)c(C)c(-c2cc3c(O)cc(OC)cc3o2)c1 [STEMOFURAN P]		15.6 (≈ 49.6 µM)	7.8 (≈ 24.8 µM)	62.5 (≈ 199 µM)	62.5 (≈ 199 µM)	125 (≈ 398 µM)	31.3 (≈ 99.6 µM)	
GENTAMICIN				45	11.3	11.3	22.5	5.6
